Reference: publication PMC11439047 (Nature Communications, 2024)
Numbering of substitutions follows the chain as printed.

Key:
[1] = target: T1, WT-P2X1 receptor (Homo sapiens, UniProt P51575); assay: Calcium ion influx assay; type: cell-based; details: read-out: potency; WT-P2X1, Fig. 4B
T1 sequence (P51575 1-399): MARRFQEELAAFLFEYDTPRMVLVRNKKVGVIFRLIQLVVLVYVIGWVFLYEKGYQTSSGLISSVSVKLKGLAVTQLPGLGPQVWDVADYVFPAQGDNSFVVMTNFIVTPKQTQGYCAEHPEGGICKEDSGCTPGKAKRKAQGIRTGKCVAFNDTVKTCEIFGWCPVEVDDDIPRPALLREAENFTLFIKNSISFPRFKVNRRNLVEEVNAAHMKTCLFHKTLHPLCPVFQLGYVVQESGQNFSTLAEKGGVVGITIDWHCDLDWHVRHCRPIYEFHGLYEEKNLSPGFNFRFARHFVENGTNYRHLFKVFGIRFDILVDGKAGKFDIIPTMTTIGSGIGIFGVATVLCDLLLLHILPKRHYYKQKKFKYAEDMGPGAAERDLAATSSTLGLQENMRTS

[2] = target: T2, P2X1 receptor F188L (Homo sapiens, UniProt P51575, F188L); assay: Calcium ion influx assay; type: cell-based; details: maximal α,β-methylene ATP
T2 sequence (P51575 1-399 F188L): T1 sequence (P51575 1-399) with F188L

[3] = target: T3, P2X1 receptor K136W (Homo sapiens, UniProt P51575, K136W); assay: Saturation radioligand binding with [3H]-α,β-methylene ATP
T3 sequence (P51575 1-399 K136W): T1 sequence (P51575 1-399) with K136W
Summary of the method: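 Whole HEK293 Flp-In T-REx cells stably expressing receptor, tetracycline-induced (150 ng/ml, 2 days), 15,000 cells/well, washed in HEPES binding buffer pH 7.4 with Ca2+/Mg2+. Increasing [3H]-α,β-methylene ATP added, 3 h room temperature with gentle agitation; non-specific binding with 10 μM ATP. Ice-cold 0.9% NaCl washes, scintillation counting (CCPM). Specific binding fitted one-site; values above 300 nM termed not defined.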

EC50 [1]: 0.099 µM
time to achieve 50% decay, times WT-P2X1 [2]: approximately 1.5 times
binding affinity compared to WT-P2X1 [3]: similar
SMILES: Nc1ncnc2c1ncn2[C@@H]1O[C@H](COP(=O)(O)CP(=O)(O)OP(=O)(O)O)[C@@H](O)[C@H]1O [α,β-methylene ATP]
